Reference: ChEMBL document CHEMBL1129507, “Betulinic acid derivatives: a new class of human immunodeficiency virus type 1 specific inhibitors with a new mode of action” (J Med Chem, 1996)

Tests used:
MT4 [1] = test: Ability to inhibit the cytopathic effect induced by HIV-1 infection in MT-4 cells; assay type: functional, cell-based; conditions: Homo sapiens
Method in brief: (§1)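 MT-4 cells infected with HIV-1 strain IIIB/LAI. Protection from virus-induced cytopathogenicity measured by the MTT method. IC50 is the concentration giving 50% protection, mean of at least two experiments.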

CCRF-CEM [2] = test: Ability to inhibit the cytopathic effect induced by HIV-1 infection in CEM T-lymphoblastoid tumor cell line; assay type: functional, cell-based; conditions: Homo sapiens
Method in brief: (§2)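 CEM 4 cells in RPMI 1640 with 10% heat-inactivated FCS, penicillin, streptomycin, glutamine and polybrene (2 µg/mL), 37 °C, 5% CO2. Compound dilutions or PBS preincubated with cells for 1 h, then infected with HIV-1 IIIB/LAI (100-200 CCID50) and cultured ≥5 days. Mock-infected parallel cultures for cytotoxicity. Absorbance read at 540 nm; IC50 for 50% protection against cytopathogenicity, mean of ≥2 experiments.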

CCRF-CEM [3] = test: Ability to inhibit the cytopathic effect induced by HIV-1 infection in CEM T-lymphoblastoid tumor cell line; NA=not active.; assay type: functional, cell-based, Homo sapiens; method in brief: as §2
MT4 [4] = test: Ability to inhibit the cytopathic effect induced by HIV-1 infection in MT-4 cells; NA=not active.; assay type: functional, cell-based, Homo sapiens; method in brief: as §1

| IC50 (CCRF-CEM [2]) | IC50 (CCRF-CEM [3]) | SMILES | IC50 (MT4 [1]) | IC50 (MT4 [4]) |
| --- | --- | --- | --- | --- |
| 1000 nM |  | C=C(CSCCN(CC)CC)[C@@H]1CC[C@]2(C(=O)NCCCCCCCCCCC(=O)O)CC[C@]3(C)[C@H](CCC4[C@@]5(C)CC[C@H](O)C(C)(C)[C@@H]5CC[C@]43C)[C@@H]12 (stereo partly specified) | 630 nM |  |
|  | Not Active | C=C(CSCC(=O)O)[C@@H]1CC[C@]2(C(=O)NCCCCCCCCCCC(=O)O)CC[C@]3(C)[C@H](CCC4[C@@]5(C)CC[C@H](O)C(C)(C)[C@@H]5CC[C@]43C)[C@@H]12 (stereo partly specified) | 1610 nM |  |
|  | Not Active | C=C(C)[C@@H]1CC[C@]2(C(=O)N(C)CCCCCCCCCCC(=O)O)CC[C@]3(C)[C@H](CCC4[C@@]5(C)CC[C@H](O)C(C)(C)[C@@H]5CC[C@]43C)[C@@H]12 (stereo partly specified) |  | Not Active |
|  | Not Active | C=C(C)[C@@H]1CC[C@]2(CNCCCCCCCCCCC(=O)O)CC[C@]3(C)[C@H](CCC4[C@@]5(C)CC[C@H](O)C(C)(C)[C@@H]5CC[C@]43C)[C@@H]12 (stereo partly specified) |  |  |
|  | Not Active | C=C(C)[C@@H]1CC[C@]2(C(=O)OCCCCCCCCCCC(=O)O)CC[C@]3(C)[C@H](CCC4[C@@]5(C)CC[C@H](O)C(C)(C)[C@@H]5CC[C@]43C)[C@@H]12 (stereo partly specified) |  | Not Active |
|  | Not Active | C=C(C)[C@@H]1CC[C@]2(NC(=O)NCCCCCCCCCC(=O)O)CC[C@]3(C)[C@H](CCC4[C@@]5(C)CC[C@H](O)C(C)(C)[C@@H]5CC[C@]43C)[C@@H]12 (stereo partly specified) |  | Not Active |
| 50000 nM |  | CC1(C)C(O)CC[C@@]2(C)C1CC[C@]1(C)C2CCC2C3[C@H](C(=O)O)CC[C@]3(C(=O)NCCCCCCCCCCC(=O)O)CC[C@]21C (stereo partly specified) | 9000 nM |  |
| 1250 nM |  | C=C(CNC(C)=O)[C@@H]1CC[C@]2(C(=O)NCCCCCCCCCCC(=O)O)CC[C@]3(C)[C@H](CCC4[C@@]5(C)CC[C@H](O)C(C)(C)[C@@H]5CC[C@]43C)[C@@H]12 (stereo partly specified) | 260 nM |  |
| 12000 nM |  | CC(=O)[C@@H]1CC[C@]2(C(=O)NCCCCCCCCCCC(=O)O)CC[C@]3(C)C(CCC4[C@@]5(C)CCC(O)C(C)(C)C5CC[C@]43C)C12 (stereo partly specified) |  |  |
|  | Not Active | C=C(C)[C@@H]1CC[C@]2(NC(=O)CCCCCCCCCCC(=O)O)CC[C@]3(C)[C@H](CCC4[C@@]5(C)CC[C@H](O)C(C)(C)[C@@H]5CC[C@]43C)[C@@H]12 (stereo partly specified) |  | Not Active |
|  | Not Active | C=C(C)[C@@H]1CC[C@]2(C(=O)NCCCCCCCCCCC(=O)O)CC[C@]3(C)[C@H](CCC4[C@@]5(C)CC[C@H](OC)C(C)(C)[C@@H]5CC[C@]43C)[C@@H]12 (stereo partly specified) |  | Not Active |
|  | Not Active | C=C(CNCC(=O)O)[C@@H]1CC[C@]2(C(=O)NCCCCCCCCCCC(=O)O)CC[C@]3(C)[C@H](CCC4[C@@]5(C)CC[C@H](O)C(C)(C)[C@@H]5CC[C@]43C)[C@@H]12 (stereo partly specified) |  |  |
| 1000 nM |  | C=C(CN1CCCC1)[C@@H]1CC[C@]2(C(=O)NCCCCCCCCCCC(=O)O)CC[C@]3(C)[C@H](CCC4[C@@]5(C)CC[C@H](O)C(C)(C)[C@@H]5CC[C@]43C)[C@@H]12 (stereo partly specified) | 420 nM |  |
| 5750 nM |  | C=C(CNCCO)[C@@H]1CC[C@]2(C(=O)NCCCCCCCCCCC(=O)O)CC[C@]3(C)[C@H](CCC4[C@@]5(C)CC[C@H](O)C(C)(C)[C@@H]5CC[C@]43C)[C@@H]12 (stereo partly specified) | 2000 nM |  |
| 3000 nM |  | C=C(C)[C@@H]1CC[C@]2(C(=O)NCCCCCCCCCCC(=O)O)CC[C@]3(C)[C@H](CCC4[C@@]5(C)CC[C@@H](O)C(C)(C)[C@@H]5CC[C@]43C)[C@@H]12 (stereo partly specified) | 2520 nM |  |
|  | Not Active | C=C(C)[C@@H]1CC[C@]2(C(=O)NCCCCCCCCCCC(=O)O)CC[C@]3(C)C(CCC4[C@@]5(C)CC(O)C(O)C(C)(C)C5CC[C@]43C)C12 (stereo partly specified) |  |  |
| 1800 nM |  | C=C(C)[C@@H]1CC[C@]2(C(=O)NCCCCCCCCCCC(=O)O)CC[C@]3(C)C(CC[C@@H]4[C@@]5(C)CC=CC(C)(C)C5CC[C@]43C)C12 (stereo partly specified) | 2600 nM |  |
| 1500 nM |  | CC(C)[C@@H]1CC[C@]2(C(=O)NCCCCCCCCCCC(=O)O)CC[C@]3(C)C(CC[C@@H]4[C@@]5(C)CCC(O)C(C)(C)C5CC[C@]43C)C12 (stereo partly specified) | 580 nM |  |
| 3000 nM |  | C=C(C)[C@@H]1CC[C@]2(C(=O)NCCCCCCCCCCC(=O)O)CC[C@]3(C)C(CC[C@@H]4[C@@]5(C)C=C(O)C(=O)C(C)(C)C5CC[C@]43C)C12 (stereo partly specified) |  |  |
|  | Not Active | C=C(C)[C@@H]1CC[C@]2(C(=O)NCCCCCCCCCCC(=O)O)CC[C@]3(C)[C@H](CCC4[C@@]5(C)CCCC(C)(C)[C@@H]5CC[C@]43C)[C@@H]12 (stereo partly specified) |  |  |
|  | Not Active | C=C(C)[C@@H]1CC[C@]2(C(=O)NCCCCCCCCCCC(=O)O)CC[C@]3(C)[C@H](CCC4[C@@]5(C)CC[C@H](N)C(C)(C)[C@@H]5CC[C@]43C)[C@@H]12 (stereo partly specified) |  |  |
| 230 nM |  | C=C(C)[C@@H]1CC[C@]2(C(=O)NCCCCCCCCCCC(=O)O)CC[C@]3(C)[C@H](CCC4[C@@]5(C)CC[C@H](O)C(C)(C)[C@@H]5CC[C@]43C)[C@@H]12 (stereo partly specified) | 440 nM |  |
| 290 nM |  | C=C(CSCCO)[C@@H]1CC[C@]2(C(=O)NCCCCCCCCCCC(=O)O)CC[C@]3(C)[C@H](CCC4[C@@]5(C)CC[C@H](O)C(C)(C)[C@@H]5CC[C@]43C)[C@@H]12 (stereo partly specified) | 270 nM |  |
|  | Not Active | C=C(CN)[C@@H]1CC[C@]2(C(=O)NCCCCCCCCCCC(=O)O)CC[C@]3(C)[C@H](CCC4[C@@]5(C)CC[C@H](O)C(C)(C)[C@@H]5CC[C@]43C)[C@@H]12 (stereo partly specified) |  |  |
| 200 nM |  | C=C(CO)[C@@H]1CC[C@]2(C(=O)NCCCCCCCCCCC(=O)O)CC[C@]3(C)[C@H](CCC4[C@@]5(C)CC[C@H](O)C(C)(C)[C@@H]5CC[C@]43C)[C@@H]12 (stereo partly specified) | 380 nM |  |
| 2000 nM |  | C=C(CSc1ccc(F)cc1)[C@@H]1CC[C@]2(C(=O)NCCCCCCCCCCC(=O)O)CC[C@]3(C)[C@H](CCC4[C@@]5(C)CC[C@H](O)C(C)(C)[C@@H]5CC[C@]43C)[C@@H]12 (stereo partly specified) | 1370 nM |  |
| 1200 nM |  | C=C(C)[C@@H]1CC[C@]2(C(=O)NCCCCCCCCCCC(=O)O)CC[C@]3(C)[C@H](CCC4[C@@]5(C)CCC(=O)C(C)(C)[C@@H]5CC[C@]43C)[C@@H]12 (stereo partly specified) | 330 nM |  |
